Data: paper PMC2172834 (The Journal of Cell Biology, 2003)

B3: Bcl-w ΔC10 (C29S, A128E), His6-tagged recombinant (domain or fragment, UniProt Q92843 1-183, looked up)
chain: MATPASAPDTRALVADFVGYKLRQKGYVSGAGPGEGPAADPLHQAMRAAGDEFETRFRRTFSDLAAQLHVTPGSAQQRFTQVSDELFQGGPNWGRLVAFFVFGAALCAESVNKEMEPLVGQVQEWMVEYLETQLADWIHSSGGWAEFTALYGDGALEEARRLREGNWASVRTVLTGAVALGAL

Experiments:
Bcl-w in FDC-P1 cells = experiment: Damage-induced membrane association of Bcl-w, FDC-P1 cells; assay type: cell-based
Method in brief: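 FDC-P1 or FD/FLAG–Bcl-w cells were given 100 nM staurosporine, 10 Gy γ irradiation or IL-3 withdrawal, in some runs with 50 μM zVAD.fmk. Cells were lysed in HMKEE/250 mM sucrose/0.025% digitonin for 10 min on ice. Pellet (13,000 rpm, 2 min, 4°C) and soluble fractions were separated. Pellet was RIPA-solubilised, with or without alkali treatment, and immunoblotted for Bcl-w.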

[1] = test system: endogenous Bcl-w in HeLa cells; experiment: Drug-induced membrane association of endogenous Bcl-w, HeLa cells; assay type: cell-based; settings: 24 h, 1.0 μg/ml etoposide (VP16) or 10 nM staurosporine
Method in brief: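 HeLa cells were harvested 24 h after 50 Jm−2 UV, 1.0 μg/ml etoposide or 10 nM staurosporine. Lysis was in HMKEE buffer (Hepes pH 7.2) with 250 mM sucrose and 0.025% digitonin, 10 min on ice. Pellet (13,000 rpm, 2 min, 4°C) was solubilised in RIPA. Soluble and pellet fractions were immunoblotted for endogenous Bcl-w.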

FDC-P1 cells = experiment: Inhibition of apoptosis / cell survival; assay type: cell-based; settings: zVAD.fmk with death signals
[2] = molecular target: B3; experiment: SPR
Bcl-w ΔC10 = molecular target: T1, Bcl-w ΔC10 (Homo sapiens, UniProt Q92843, A128E/C29S); experiment: Optical biosensor; assay type: binding
T1 sequence (Q92843 1-183 C29S/A128E limits assumed): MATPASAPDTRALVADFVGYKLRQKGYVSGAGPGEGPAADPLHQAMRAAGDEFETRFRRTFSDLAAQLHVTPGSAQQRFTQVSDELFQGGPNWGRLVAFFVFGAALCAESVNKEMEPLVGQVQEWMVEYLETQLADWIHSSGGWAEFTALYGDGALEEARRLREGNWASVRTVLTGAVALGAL

[3] = molecular target: T2, L94ABH3, 26-mer Bim BH3 peptide with L94A (mouse, L94A (stands in the printed letters)); experiment: SPR
T2 peptide: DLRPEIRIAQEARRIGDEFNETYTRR

BimEL = experiment: Coimmunoprecipitation of Bcl-w constructs with BimEL; assay type: binding; settings: 35S-labeled lysates, 293T cells

Molecule: CN[C@@H]1C[C@H]2O[C@@](C)([C@@H]1OC)n1c3ccccc3c3c4c(c5c6ccccc6n2c5c31)C(=O)NC4 [staurosporine]
- membrane association of endogenous Bcl-w, alkali-resistant (Bcl-w in FDC-P1 cells; FDC-P1 cells, 100 nM staurosporine): damage signals induce membrane association resistant to alkali treatment
- membrane association of endogenous Bcl-w [1]: Damage signals trigger membrane association of endogenous Bcl-w in HeLa cells

Molecule: zVAD.fmk
- recruitment of Bcl-w to the membrane fraction with caspase inhibitor (Bcl-w in FDC-P1 cells; 50 μM zVAD.fmk plus death signals, FD/FLAG–Bcl-w cells): Bcl-w was still recruited into the membrane fraction in response to death signals
- delay of cell death (FDC-P1 cells): delayed cell death

Molecule: COc1cc([C@@H]2c3cc4c(cc3[C@@H](O[C@@H]3O[C@@H]5CO[C@@H](C)O[C@H]5[C@H](O)[C@H]3O)[C@H]3COC(=O)[C@H]23)OCO4)cc(OC)c1O [etoposide]
- membrane association of endogenous Bcl-w [1]: Damage signals trigger membrane association of endogenous Bcl-w in HeLa cells

B1: BimLΔC27 (recombinant BimL lacking its COOH-terminal hydrophobic 27 amino acids) (domain or fragment, mouse, UniProt O54918-2 1-113, looked up)
chain: MAKQPSDVSSECDREGGQLQPAERPPQLRPGAPTSLQTEPQDRSPAPMSCDKSTQTPSPPCQAFNHYLSAMASIRQSQEEPEDLRPEIRIAQELRRIGDEFNETYTRRVFAND
- binding result [2]: binds

B2: BimLΔC27: Purified recombinant BimL lacking its COOH-terminal hydrophobic 27 amino acids (protein)
chain: MAKQPSDVSSECDREGGQLQPAERPPQLRPGAPTSLQTEPQDRSPAPMSCDKSTQTPSPPCQAFNHYLSAMASIRQSQEEPEDLRPEIRIAQELRRIGDEFNETYTRRVFAND
modifications: left off: GST, end not stated, state not stated
- binding to Bcl-w (Bcl-w ΔC10): binds purified Bcl-w with high (nM) affinity

Molecule: B3
- fold reduction of binding against wtBH3 [3]: > 50 fold

B4: Wild-type Bcl-w: prosurvival Bcl-2 family protein, expressed FLAG-tagged (protein)
chain: MATPASAPDTRALVADFVGYKLRQKGYVCGAGPGEGPAADPLHQAMRAAGDEFETRFRRTFSDLAAQLHVTPGSAQQRFTQVSDELFQGGPNWGRLVAFFVFGAALCAESVNKEMEPLVGQVQEWMVAYLETQLADWIHSSGGWAEFTALYGDGALEEARRLREGNWASVRTVLTGAVALGALVTVGAFFASK
modifications: left off: FLAG, N-terminal, kept
- binding to BimEL (BimEL): interacts avidly with Bim

Molecule: DLRPEIRIAQELRRIGDEFNETYTRR [wtBH3, 26-mer peptide spanning the BH3 domain of Bim]
- binding result [2]: binds
